Source: ChEMBL document CHEMBL4354826, “Structure-Based Discovery of SD-36 as a Potent, Selective, and Efficacious PROTAC Degrader of STAT3 Protein” (J Med Chem, 2019)
Active and inactive are the calls of the source. No cut-off for these calls is given here.

Columns and labels:
[1] = Antiproliferative activity against human MOLM16 cells assessed as reduction in cell viability incubated for 4 days by cell-titer glo luminescent assay; format: functional, cell-based; conditions: MOLM16, 96 h
Method in brief: (§1)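 Viability assay: cells incubated with serially diluted compounds for 4 days, viability read by CellTiter-Glo luminescence; IC50 from concentration–response.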

[2] = target: T1, Protein cereblon/Signal transducer and activator of transcription 3 (Homo sapiens, UniProt P40763+Q96SW2); assay: Protac activity at CRBN/STAT3 in human MOLM16 cells assessed as degradation of STAT3 incubated for 4 hrs by Western blot analysis; format: cell-based
Method in brief: (§2)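 Molm-16 cells treated 4 h with serially diluted compound. Lysates immunoblotted (SDS–PAGE, PVDF, 5% blocker/TBST, chemiluminescence) for total STAT3 and pSTAT3 Y705. DC50 taken as the concentration reducing total STAT3 by 50%.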
Target sequence in this assay (P40763 whole entry): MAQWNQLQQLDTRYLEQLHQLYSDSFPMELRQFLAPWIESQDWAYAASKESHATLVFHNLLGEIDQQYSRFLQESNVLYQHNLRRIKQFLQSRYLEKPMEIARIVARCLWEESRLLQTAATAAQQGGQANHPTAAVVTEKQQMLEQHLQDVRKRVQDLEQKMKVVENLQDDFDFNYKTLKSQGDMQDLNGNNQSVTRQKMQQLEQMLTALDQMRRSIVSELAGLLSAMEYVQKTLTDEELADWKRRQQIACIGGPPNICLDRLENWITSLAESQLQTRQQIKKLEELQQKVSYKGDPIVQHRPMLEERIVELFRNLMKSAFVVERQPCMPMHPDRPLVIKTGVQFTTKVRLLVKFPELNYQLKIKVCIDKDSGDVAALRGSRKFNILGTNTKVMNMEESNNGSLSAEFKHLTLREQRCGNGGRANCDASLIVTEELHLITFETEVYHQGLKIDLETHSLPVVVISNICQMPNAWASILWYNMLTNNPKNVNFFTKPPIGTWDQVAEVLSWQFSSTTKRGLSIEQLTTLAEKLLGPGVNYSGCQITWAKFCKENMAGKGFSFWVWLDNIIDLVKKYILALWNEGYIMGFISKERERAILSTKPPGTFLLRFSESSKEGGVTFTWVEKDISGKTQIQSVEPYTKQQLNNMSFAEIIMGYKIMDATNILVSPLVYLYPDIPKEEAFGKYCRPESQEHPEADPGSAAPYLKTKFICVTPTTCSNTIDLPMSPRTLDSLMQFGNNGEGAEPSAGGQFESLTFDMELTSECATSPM
Target sequence in this assay (Q96SW2 whole entry): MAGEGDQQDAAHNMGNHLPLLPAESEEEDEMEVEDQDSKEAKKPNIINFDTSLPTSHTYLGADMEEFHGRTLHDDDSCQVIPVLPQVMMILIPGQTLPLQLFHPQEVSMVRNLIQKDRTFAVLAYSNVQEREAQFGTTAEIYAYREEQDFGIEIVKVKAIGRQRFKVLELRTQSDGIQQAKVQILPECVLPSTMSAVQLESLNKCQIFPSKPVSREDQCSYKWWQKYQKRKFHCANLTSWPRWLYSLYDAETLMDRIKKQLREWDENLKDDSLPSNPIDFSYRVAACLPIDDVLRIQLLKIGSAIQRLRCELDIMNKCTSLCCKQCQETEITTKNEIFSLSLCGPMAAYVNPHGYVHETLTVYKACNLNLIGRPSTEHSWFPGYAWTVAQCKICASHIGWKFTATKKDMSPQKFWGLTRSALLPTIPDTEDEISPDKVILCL

[3] = target: T1, Protein cereblon/Signal transducer and activator of transcription 3; assay: Protac activity at CRBN/STAT3 in human SUDHL1 cells assessed as degradation of STAT3 incubated for 16 hrs by Western blot analysis; format: cell-based
Target sequence in this assay (P40763 whole entry): as the sequence (P40763 whole entry) above
Target sequence in this assay (Q96SW2 whole entry): as the sequence (Q96SW2 whole entry) above

[4] = target: T1, Protein cereblon/Signal transducer and activator of transcription 3; assay: Protac activity at CRBN/STAT3 in human SUDHL1 cells assessed as degradation of phosphorylated STAT3 Y705 upto 5 uM incubated for 16 hrs by Western blot analysis; format: cell-based
Target sequence in this assay (P40763 2-770 limits assumed): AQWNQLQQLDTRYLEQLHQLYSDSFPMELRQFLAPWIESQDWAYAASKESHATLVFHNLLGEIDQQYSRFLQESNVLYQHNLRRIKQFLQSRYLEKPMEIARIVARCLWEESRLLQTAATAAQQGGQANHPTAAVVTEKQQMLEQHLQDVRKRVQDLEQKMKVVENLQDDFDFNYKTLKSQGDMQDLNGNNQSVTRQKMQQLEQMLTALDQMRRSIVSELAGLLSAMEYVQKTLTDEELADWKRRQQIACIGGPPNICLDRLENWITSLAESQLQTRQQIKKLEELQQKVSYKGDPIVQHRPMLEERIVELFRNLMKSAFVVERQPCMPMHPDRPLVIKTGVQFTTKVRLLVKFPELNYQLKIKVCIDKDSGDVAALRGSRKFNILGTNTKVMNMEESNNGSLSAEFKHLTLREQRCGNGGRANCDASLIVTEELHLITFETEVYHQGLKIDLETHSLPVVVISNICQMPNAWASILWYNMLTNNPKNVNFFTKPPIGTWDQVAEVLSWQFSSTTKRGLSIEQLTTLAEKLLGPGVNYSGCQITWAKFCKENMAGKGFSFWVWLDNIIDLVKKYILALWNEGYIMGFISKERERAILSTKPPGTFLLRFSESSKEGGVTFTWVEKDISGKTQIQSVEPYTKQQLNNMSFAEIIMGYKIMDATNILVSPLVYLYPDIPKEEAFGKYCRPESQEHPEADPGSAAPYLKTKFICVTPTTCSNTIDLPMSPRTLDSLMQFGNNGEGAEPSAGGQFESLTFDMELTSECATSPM
Target sequence in this assay (Q96SW2 whole entry partner): as the sequence (Q96SW2 whole entry) above

SU-DHL-1 = assay: Antiproliferative activity against human SUDHL1 cells assessed as reduction in cell viability incubated for 4 days by cell-titer glo luminescent assay; format: functional, cell-based; conditions: SU-DHL-1, 96 h; method in brief: as §1
[5] = target: T1, Protein cereblon/Signal transducer and activator of transcription 3; assay: Protac activity at CRBN/STAT3 in human SUDHL1 cells assessed as degradation of STAT3 upto 5 uM incubated for 16 hrs by Western blot analysis; format: cell-based
Target sequence in this assay (P40763 2-770 limits assumed): as the sequence (P40763 2-770 limits assumed) above
Target sequence in this assay (Q96SW2 whole entry partner): as the sequence (Q96SW2 whole entry) above

[6] = target: T2, Signal transducer and activator of transcription 3 (Homo sapiens, UniProt P40763); assay: Binding affinity to recombinant human His/SUMO-tagged STAT3 (127 to 688 residues) expressed in Escherichia coli Rosetta (DE3) incubated for 1 hr by fluorescence polarization assay
[7] = target: T2, Signal transducer and activator of transcription 3; assay: Potency index, ratio of Ki of CJ-887 to Ki of compound for binding affinity to recombinant human His/SUMO-tagged STAT3 (127 to 688 residues) expressed in Escherichia coli Rosetta (DE3) incubated for 1 hr by fluorescence polarization assay
[8] = target: T1, Protein cereblon/Signal transducer and activator of transcription 3; assay: Protac activity at CRBN/STAT3 in human MOLM16 cells assessed as degradation of phosphorylated STAT3 Y705 upto 10 uM incubated for 4 hrs by Western blot analysis; format: cell-based; method in brief: as §2
Target sequence in this assay (P40763 2-770 limits assumed): as the sequence (P40763 2-770 limits assumed) above
Target sequence in this assay (Q96SW2 whole entry partner): as the sequence (Q96SW2 whole entry) above

[9] = target: T1, Protein cereblon/Signal transducer and activator of transcription 3; assay: Protac activity at CRBN/STAT3 in human MOLM16 cells assessed as degradation of STAT3 up to 10 uM incubated for 4 hrs by Western blot analysis; format: cell-based; method in brief: as §2
Target sequence in this assay (P40763 2-770 limits assumed): as the sequence (P40763 2-770 limits assumed) above
Target sequence in this assay (Q96SW2 whole entry partner): as the sequence (Q96SW2 whole entry) above

T2 sequence (P40763 whole entry, the tested form may be a part): as the sequence (P40763 whole entry) above

| SMILES | IC50 [1] | DC50 [2] | Ki [6] | also measured |
| --- | --- | --- | --- | --- |
| NC(=O)CC[C@H](NC(=O)[C@@H]1CC[C@@H]2CCN(C(=O)c3cnn(CCCC#Cc4cccc5c4CN(C4CCC(=O)NC4=O)C5=O)c3)C[C@H](NC(=O)c3cc4cc(C(F)(F)P(=O)(O)O)ccc4[nH]3)C(=O)N21)C(=O)NC(c1ccccc1)c1ccccc1 (stereo partly drawn) | 241 nM | 180 nM |  |  |
| NC(=O)CC[C@H](NC(=O)[C@@H]1CC[C@@H]2CCN(C(=O)CCCCCC#Cc3cccc4c3C(=O)N(C3CCC(=O)NC3=O)C4=O)C[C@H](NC(=O)c3cc4cc(C(F)(F)P(=O)(O)O)ccc4[nH]3)C(=O)N21)C(=O)NC(c1ccccc1)c1ccccc1 (stereo partly drawn) | 582 nM | 3540 nM |  | DC50 [3]: > 10000 nM; Activity [4]: inactive; IC50 (SU-DHL-1): > 10000 nM; Activity [5]: inactive |
| CC(=O)N1CC[C@H]2CC[C@@H](C(=O)N[C@@H](CCC(N)=O)C(=O)NC(c3ccccc3)c3ccccc3)N2C(=O)[C@@H](NC(=O)c2cc3cc(CP(=O)(O)O)ccc3[nH]2)C1 |  |  | 584 nM |  |
| NC(=O)CC[C@H](NC(=O)[C@@H]1CC[C@@H]2CCN(C(=O)CCCCCC#Cc3ccc4c(c3)CN(C3CCC(=O)NC3=O)C4=O)C[C@H](NC(=O)c3cc4cc(C(F)(F)P(=O)(O)O)ccc4[nH]3)C(=O)N21)C(=O)NC(c1ccccc1)c1ccccc1 (stereo partly drawn) | 104 nM | 410 nM |  |  |
| NC(=O)CC[C@H](NC(=O)[C@@H]1CC[C@@H]2CCCC[C@H](NC(=O)c3cc4cc(C(F)(F)P(=O)(O)O)ccc4[nH]3)C(=O)N21)C(=O)NCc1ccccc1 |  |  | 7 nM | Ratio Ki [7]: 7 |
| NC(=O)CC[C@H](NC(=O)[C@@H]1CC[C@@H]2CCN(C(=O)CCCCCC#Cc3cccc4c3CN(C3CCC(=O)NC3=O)C4=O)C[C@H](NC(=O)c3cc4cc(C(F)(F)P(=O)(O)O)ccc4[nH]3)C(=O)N21)C(=O)NCc1ccccc1 (stereo partly drawn) | 210 nM | 220 nM |  | DC50 [3]: 55 nM; IC50 (SU-DHL-1): 3240 nM |
| NC(=O)CC[C@H](NC(=O)[C@@H]1CC[C@@H]2CCN(C(=O)N3CCC(CCC#Cc4cccc5c4CN(C4CCC(=O)NC4=O)C5=O)CC3)C[C@H](NC(=O)c3cc4cc(C(F)(F)P(=O)(O)O)ccc4[nH]3)C(=O)N21)C(=O)NC(c1ccccc1)c1ccccc1 (stereo partly drawn) | 99 nM | 180 nM |  |  |
| NC(=O)CC[C@H](NC(=O)[C@@H]1CC[C@@H]2CCN(C(=O)CCCCCC#Cc3cccc4c3CN(C3CCC(=O)NC3=O)C4=O)C[C@H](NC(=O)c3cc4cc(OP(=O)(O)O)ccc4[nH]3)C(=O)N21)C(=O)NC(c1ccccc1)c1ccccc1 (stereo partly drawn) | > 2000 nM | > 10000 nM |  | Activity [8]: inactive; Activity [9]: inactive |
| NC(=O)CC[C@H](NC(=O)[C@@H]1CC[C@@H]2CCN(C(=O)CC(=O)N3CCC(C#Cc4cccc5c4CN(C4CCC(=O)NC4=O)C5=O)CC3)C[C@H](NC(=O)c3cc4cc(C(F)(F)P(=O)(O)O)ccc4[nH]3)C(=O)N21)C(=O)NC(c1ccccc1)c1ccccc1 (stereo partly drawn) | 67 nM | 380 nM |  |  |
| NC(=O)CC[C@H](NC(=O)[C@@H]1CC[C@@H]2CCCC[C@H](NC(=O)c3cc4cc(OP(=O)(O)O)ccc4[nH]3)C(=O)N21)C(=O)NCc1ccccc1 |  |  | 25 nM | Ratio Ki [7]: 2 |
| NC(=O)CC[C@H](NC(=O)[C@@H]1CC[C@@H]2CCN(C(=O)CCCCCCNc3cccc4c3CN(C3CCC(=O)NC3=O)C4=O)C[C@H](NC(=O)c3cc4cc(C(F)(F)P(=O)(O)O)ccc4[nH]3)C(=O)N21)C(=O)NC(c1ccccc1)c1ccccc1 (stereo partly drawn) | 59 nM | 90 nM |  |  |
| CC(=O)N1CC[C@H]2CC[C@@H](C(=O)N[C@@H](CCC(N)=O)C(=O)NCc3ccccc3)N2C(=O)[C@@H](NC(=O)c2cc3cc(C(F)(F)P(=O)(O)O)ccc3[nH]2)C1 |  |  | 14 nM |  |
| CC(=O)N1CC[C@H]2CC[C@@H](C(=O)N[C@@H](CCC(N)=O)C(=O)NC(c3ccccc3)c3ccccc3)N2C(=O)[C@@H](NC(=O)/C=C(\C)c2ccc(C(F)(F)P(=O)(O)O)cc2)C1 |  |  | 164 nM |  |
| NC(=O)CC[C@H](NC(=O)[C@@H]1CC[C@@H]2CCN(C(=O)CCCCCCCCC#Cc3cccc4c3CN(C3CCC(=O)NC3=O)C4=O)C[C@H](NC(=O)c3cc4cc(C(F)(F)P(=O)(O)O)ccc4[nH]3)C(=O)N21)C(=O)NC(c1ccccc1)c1ccccc1 (stereo partly drawn) | 42 nM | 150 nM |  |  |
